Bounds are passed on as bounds.

This is an account of results in ChEMBL document CHEMBL4184225, “Discovery of selective 2,4-diaminoquinazoline toll-like receptor 7 (TLR 7) agonists” (Bioorg Med Chem Lett, 2018).

Data set [1] can be described thus: AUClast in C57BL/6 mouse liver at 5 mg/kg, po administered as single dose. The format is ADME, organism-based. The conditions noted are these: in vivo. In outline:
(§1)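 Healthy C57BL/6 mice given a single oral dose (1 or 5 mg/kg). Plasma and liver drug levels measured over time to give Tmax, Cmax and AUC0-last. Three mice per time point, reported as geometric mean.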

For data set [2], the system named is Mus musculus. Nature of the data set: Induction of IFN-alpha production in C57BL/6 mouse liver assessed as peak IFN-alpha level at 5 mg/kg, po administered as single dose by ELISA. The format is functional. The method, boiled down:
(§2)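 Healthy C57BL/6 mice given a single oral dose (1 or 5 mg/kg). Mouse IFN-α measured by ELISA in plasma and liver homogenates over time. Peak level (Fmax) and time of peak recorded. Three mice per time point, reported as geometric mean.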

A short description of data set [3]: Tmax in Sprague-Dawley rat at 10 mg/kg, po. The format is ADME, organism-based. The conditions noted are these: in vivo. In outline:
(§3)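 Healthy male Sprague-Dawley rats given a single oral dose of 10 mg/kg. Portal vein plasma, systemic plasma and liver sampled. Cmax and Tmax determined, and AUC over 0–last. Liver/plasma ratio calculated from AUC(0-last).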

Data set [4] has as its system Mus musculus. Nature of the data set: Induction of IFN-alpha production in C57BL/6 mouse liver assessed as time for peak induction of IFN-alpha at 5 mg/kg, po administered as single dose by ELISA. The format is functional. The method, boiled down: as §2
The species named for another data set is Homo sapiens. Nature of the data set: Selectivity index, ratio of MEC for agonist activity at human TLR8 expressed in HEK293 cells to MEC for agonist activity at human TLR7 expressed in HEK293 cells as. Format: cell-based. In outline: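 Ratio of TLR8 to TLR7 LEC from HEK293 NFκB-luciferase reporter assays. Cells were transiently transfected with TLR7 or TLR8 construct plus NFκB-luc and treated with compound for 6 h at 37°C. LEC is the lowest concentration with signal at least two-fold above the assay SD, from quadruplicate dose-response curves.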

The test system of data set [5] is Mus musculus. Nature of the data set: Induction of IFN-alpha production in C57BL/6 mouse plasma assessed as time for peak induction of IFN-alpha at 5 mg/kg, po administered as single dose by ELISA. Format: functional. The method, boiled down:
as §2

A short description of data set [6]: Cmax in C57BL/6 mouse plasma at 5 mg/kg, po administered as single dose. Format: ADME, organism-based. Set-up: dose 5 mg/kg, route oral. The method, boiled down:
as §1

Data set [7] is described as follows: Cmax in Sprague-Dawley rat plasma at 10 mg/kg, po. Format: ADME, organism-based. Set-up: dose 10 mg/kg, route oral. In outline:
as §3

The nature of data set [8]: Cmax in C57BL/6 mouse liver at 5 mg/kg, po administered as single dose. The format is ADME, organism-based. Set-up: dose 5 mg/kg, route oral. The note with it: in vivo. The method, boiled down:
as §1

Data set [9] is described as follows: Oral bioavailability in Sprague-Dawley rat at 10 mg/kg. The format is ADME, organism-based. The conditions noted are these: in vivo.
Data set [10] can be described thus: AUClast in C57BL/6 mouse plasma at 5 mg/kg, po administered as single dose. Format: ADME, organism-based. Further details: dose 5 mg/kg, route oral, time 0 - last. The method, boiled down:
as §1

A short description of data set [11]: Tmax in C57BL/6 mouse at 5 mg/kg, po administered as single dose. Format: ADME, organism-based. The note with it: in vivo. The method, boiled down: as §1
The nature of data set [12]: Metabolic stability in rat liver microsomes assessed as drug metabolism after 15 mins at 1 uM. (In general: Liver microsomes are a subcellular fraction often used to study metabolism.)
In data set [13] the test system is Mus musculus. Nature of the data set: Induction of IFN-alpha production in C57BL/6 mouse plasma assessed as peak IFN-alpha level at 5 mg/kg, po administered as single dose by ELISA. The format is functional. The method, boiled down:
as §2
For orientation: In an ELISA, binding on a coated surface is turned into a signal by an enzyme label.

The nature of data set [14]: Ratio of drug level in liver to plasma in C57BL/6 mouse at 1 mg/kg, po administered as single dose. Format: ADME, organism-based. The note with it: liver and plasma, 5 mg/kg, in the assay text read “5 mg/kg” for “1 mg/kg”. The method, boiled down: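 Single oral dose to healthy C57BL/6 mice. Liver and plasma drug exposure measured, three mice per time point as geometric mean, and expressed as liver-to-plasma ratio.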

A short description of data set [15]: Cmax in C57BL/6 mouse plasma at 1 mg/kg, po administered as single dose. Format: ADME, organism-based. Set-up: dose 1 mg/kg, route oral. The method, boiled down: as §1
In data set [16] the test system is Mus musculus. Nature of the data set: Induction of IFN-alpha production in C57BL/6 mouse liver assessed as time for peak induction of IFN-alpha at 1 mg/kg, po administered as single dose by ELISA. Format: functional. In outline:
as §2

The nature of data set [17]: Tmax in C57BL/6 mouse at 1 mg/kg, po administered as single dose. The format is ADME, organism-based. The conditions noted are these: in vivo. The method, boiled down: as §1
Data set [18] in a line: AUClast in C57BL/6 mouse liver at 1 mg/kg, po administered as single dose. Format: ADME, organism-based. Further details: dose 1 mg/kg, time 0 - last, route oral. The method, boiled down: as §1
Data set [19] in a line: AUClast in C57BL/6 mouse plasma at 1 mg/kg, po administered as single dose. Format: ADME, organism-based. Set-up: dose 1 mg/kg, time 0 - last, route oral. In outline:
as §1

Data set [20] deals with Mus musculus. Nature of the data set: Induction of IFN-alpha production in C57BL/6 mouse plasma assessed as time for peak induction of IFN-alpha at 1 mg/kg, po administered as single dose by ELISA. Format: functional. In outline: as §2
The subject of data set [21] is Mus musculus. Nature of the data set: Induction of IFN-alpha production in C57BL/6 mouse liver assessed as peak IFN-alpha level at 1 mg/kg, po administered as single dose by ELISA. The format is functional. The method, boiled down: as §2
For data set [22], the system named is Mus musculus. Nature of the data set: Induction of IFN-alpha production in C57BL/6 mouse plasma assessed as peak IFN-alpha level at 1 mg/kg, po administered as single dose by ELISA. Format: functional. In outline: as §2
Data set [23] is described as follows: Cmax in C57BL/6 mouse liver at 1 mg/kg, po administered as single dose. Set-up: dose 1 mg/kg, route oral. Format: ADME, organism-based. The method, boiled down: as §1
Data set [24] in a line: Plasma clearance in Sprague-Dawley rat at 2.5 mg/kg, iv. Format: ADME, organism-based.
The next data set relates to Rattus norvegicus. Nature of the data set: Plasma clearance in Sprague-Dawley rat at 2.5 mg/kg, iv relative hepatic blood flow. The conditions noted are these: in vivo. The format is ADME, organism-based.

In the case of `CCCCNc1nc(N)nc2cccc(C(=O)N[C@@H](C)c3ccccc3)c12`, in data set [1], the AUClast amounted to 6619 ng·h/g. Besides, the Fmax was found to be 325 pg/mg in the data set with Mus musculus [2] and 2800 pg/mL in the data set on Mus musculus [13]. The time of peak concentration (Tmax) (commonly the time at which the peak concentration occurs) in [3] was determined as 240 min; in data set [11], 60 min. Moreover, the Time with Mus musculus [4] and in the data set with Mus musculus [5] was 4 h throughout. Besides, in the data set listed under Homo sapiens, the Ratio is more than 250. Moreover, the Cmax (as a rule, the peak of the concentration-time curve) in data set [6] was 142 ng/mL; in data set [7], 87 ng/mL; in data set [8], 3230 ng/g. Besides, the bioavailability (commonly the share of a dose that reaches the circulation, judged against a reference dose that is usually intravenous) in data set [9] was 20%. Besides, the area under the curve AUC(0-t) (usually exposure summed from dosing to a finite time, without extrapolation to infinity) in data set [10] turned out to be 365 ng·h/mL. In addition, the metabolised at 0.25 h, 1 µM in data set [12] stood at 54%. Further, the partition ratio (Kp) (commonly tissue or fluid exposure divided by exposure in the circulation) in [14] came to 23.
Turning to `CCCCNc1nc(N)nc2ccccc12`, the Cmax in data set [15] amounted to 3 ng/mL; in [7], 33 ng/mL; in data set [23], 207 ng/mL. Moreover, the Time in the data set on Mus musculus [16] and in the data set with Mus musculus [20] was 1 h in each case. Also, the Tmax in [3] and in data set [17] was 30 min in each case. Further, the AUC(0-t) in data set [18] came out at 133 ng·h/mL; in data set [19] it was 3 ng·h/mL. This compound returned a bioavailability in data set [9] of 5.4%. Further, the Fmax was found to be 200 pg/mg in the data set on Mus musculus [21] and 315 pg/mL with Mus musculus [22]. Besides, the metabolised at 0.25 h, 1 µM in data set [12] was found to be 95%. Also, the clearance (commonly a measure of how efficiently the substance is removed, as volume per time) in [24] turned out to be 163 mL/min/kg.
Take `CCCCNc1nc(N)nc2cccc(C(=O)N(C)Cc3ccccc3)c12`: the Tmax in [3] was 30 min. The highest level in data set [7] (Cmax) was 9 ng/mL. The bioavailability in [9] came to 1.2%. Moreover, the CL in the data set with Rattus norvegicus is reported as 79%. In addition, the metabolised at 0.25 h, 1 µM in data set [12] turned out to be 99%. In data set [24], this compound registered a clearance of 55 mL/min/kg.
`CCCCNc1nc(N)nc2cccc(OCc3ccc(CO)cc3OC)c12`: in the data set filed under Homo sapiens, the Ratio was more than 200.
The same measure, in the same setting: for `CCCCNc1nc(N)nc2cccc(OCc3ccccc3OC)c12` the value was 90.
The same measure, in the same setting: for `CCCCNc1nc(N)nc2cccc(OCc3ccccc3)c12` the value was 10.
